# Measurements from different studies.
# Each line is one published result; the experiments were not run side by side.
# Serine protease HTRA1 S328A: Serine protease HTRA1 (Homo sapiens, UniProt Q92743, S328A)
# TMEM97: Sigma intracellular receptor 2 (TMEM97, Homo sapiens, UniProt Q5BJF2)
# tspO: tspO (Cereibacter sphaeroides, UniProt Q9RFC8)
Compound,target,test,setting,measurement,result
CC(C)C[C@H](NC(=O)CNC(=O)[C@H](C)NC(=O)c1ccc(S(=O)(=O)NC[C@H]2O[C@@H](C)[C@@H](O)[C@@H](O)[C@@H]2O)cc1)C(=O)N[C@@H](C)C(=O)N[C@H]1CCN(c2cc3c(cc2F)c(=O)c(C(=O)O)cn3C2CC2)C1,"Fucose-binding lectin PA-IIL (lecB, Pseudomonas aeruginosa, UniProt Q9HYN5)","ligand displacement, FP",,Ki,1430 nM
COc1ncccc1-c1cnn2ccc(N3CCN(C(=O)OC(C)C)CC3)nc12,"Acetylcholine receptor subunit alpha (CHRNA1, Homo sapiens, UniProt P02708)","ion current, inhibitor",,IC50,12 µM
CC[C@H](C)[C@H](NC(=O)[C@H](Cc1c[nH]c2ccccc12)NC(=O)[C@H](C)NC(=O)[C@H](C)NC(=O)[C@H](Cc1ccc(O)cc1)NC(=O)[C@@H](N)CO)C(=O)N[C@@H](CC(=O)O)C(=O)N[C@H](C(=O)N[C@@H](CCC(=O)O)C(=O)N[C@@H](CO)C(=O)N[C@@H](CC(C)C)C(=O)O)C(C)C,Serine protease HTRA1 S328A,"binding, ITC",pH 8,Kd,43.3 µM
COc1cc(C(=O)N2CC[C@@H](O)[C@@H](N)C2)cc2nc(-c3cc4ccccc4n3CC3CC3)n(C)c12,"Prostaglandin G/H synthase 2 (PTGS2, Homo sapiens, UniProt P35354)","enzyme activity, inhibitor",,IC50,> 100 µM
Cc1c2ccncc2c(C)c2c1[nH]c1ccccc12,TMEM97,"ligand displacement, radioligand",,Ki,> 10000 nM
CCC(C)N(C)C(=O)c1cc2ccccc2c(-c2ccccc2Cl)n1 (stereo not drawn),tspO,"binding, fluorescence",,Kd,10 µM
CC[C@H](C)[C@H](NC(=O)[C@H](Cc1c[nH]c2ccccc12)NC(=O)[C@H](C)NC(=O)[C@H](C)NC(=O)[C@H](Cc1ccc(O)cc1)NC(=O)[C@@H](N)CO)C(=O)N[C@@H](CC(=O)O)C(=O)N[C@@H](CO)C(=O)N[C@H](C(=O)N[C@@H](CC(C)C)C(=O)N[C@@H](C)C(=O)O)C(C)C,Serine protease HTRA1 S328A,"binding, ITC",pH 8,Kd,3.9 µM
CC1CCN(CCCC(=O)c2ccc(F)cc2)CC1,TMEM97,"ligand displacement, radioligand",,Ki,115 nM
CC(C)C[C@H](NC(=O)[C@H](CO)NC(=O)[C@H](CCC(=O)O)NC(=O)[C@@H](NC(=O)[C@H](CC(C)C)NC(=O)[C@H](CC(=O)O)NC(=O)[C@H](CC(=O)O)NC(=O)[C@H](CC(=O)O)NC(=O)[C@@H](NC(=O)[C@H](Cc1c[nH]c2ccccc12)NC(=O)[C@@H](N)CCC(=O)O)[C@@H](C)O)C(C)C)C(=O)O,Serine protease HTRA1 S328A,"binding, ITC",pH 8,Kd,39.7 µM
OCCN1CCN(CCCN2c3ccccc3C=Cc3ccccc32)CC1,TMEM97,"ligand displacement, radioligand",,Ki,126 nM
"NC[C@@H]1[C@H]2CN3C(=O)c4cccn4[C@@H]4NC(N)=N[C@@]43[C@@H]2[C@]2(N=C(N)N[C@H]2O)[C@H]1Cl (single isomer, unassigned)","Proteasome subunit beta type-8, chymotrypsin-like site (PSMB8, Homo sapiens, UniProt P28062)","enzyme activity, inhibitor",,IC50,2.8 µM
Cc1c(-c2ccccc2)no[n+]1[O-],"Thioredoxin glutathione reductase (Schistosoma mansoni, UniProt Q962Y6)","enzyme activity, inhibitor",,IC50,> 50 µM
CC(C)C[C@H](NC(=O)[C@H](Cc1ccccc1)NC(=O)c1cnccn1)B(O)O,"Dipeptidyl peptidase 2 (Homo sapiens, UniProt Q9UHL4)","enzyme activity, inhibitor",,IC50,8.5 µM
COc1cc(/C=C/C(=O)CC(=O)/C=C/c2ccc(O)c(OC)c2)ccc1O,tspO,"binding, fluorescence",,Kd,1.4 µM
Cc1cccc(CN2CCN(C(c3ccccc3)c3ccc(Cl)cc3)CC2)c1 (stereo not drawn),TMEM97,"ligand displacement, radioligand",,Ki,> 10000 nM
CC(C)(NC(=O)O[C@@H]1CN2CCC1CC2)c1csc(-c2ccc(F)cc2)n1,"Lysosomal acid glucosylceramidase (GBA1, Homo sapiens, UniProt P04062)","enzyme activity, inhibitor",,IC50,> 300 µM
COc1cc(Nc2ncc(F)c(Nc3ccc4c(n3)NC(=O)C(C)(C)O4)n2)cc(OC)c1OC,"UDP-glucuronosyltransferase 1A1 (UGT1A1, Homo sapiens, UniProt P22309)","enzyme activity, inhibitor",,IC50,0.158 µM
CC(C)(C)[C@]1(O)CCN2C[C@@H]3c4ccccc4CCc4cccc(c43)[C@H]2C1,TMEM97,"ligand displacement, radioligand",,Ki,4790 nM
